Results from ChEMBL document CHEMBL1132174, “Anti-AIDS agents. 37. Synthesis and structure-activity relationships of (3'R,4'R)-(+)-cis-khellactone derivatives as novel potent anti-HIV agents” (J Med Chem, 1999).

Legend:
CEM-SS [1] = assay: The compound was tested for anti HIV activity in CEM-SS cell lines; type: functional, cell-based; settings: Homo sapiens
Outline: (§1)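 Run at NCI in the CEM-SS T4 lymphocyte line. The agent was dissolved in DMSO, diluted 1:100 in medium, then serially diluted in half-log10 steps, giving a 1:200 final compound dilution. Cells were added, followed shortly by HIV-1, and incubated for 6 days at 37 °C in 5% CO2. Viable cells were read by XTT formazan spectrophotometry, with microscopic confirmation. Drug-treated infected wells were compared against drug-treated uninfected (toxicity) wells and untreated controls.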

[2] = Therapeutic index value of the cpmpound against CEM-SS cells; type: cell-based; settings: human, read-out: Therapeutic index; outline: as §1
[3] = tested on: Human immunodeficiency virus 1; assay: Antiviral activity against HIV-1 in H9 lymphocytes.; type: functional, organism-based
[4] = tested on: Human immunodeficiency virus 1; assay: Anti-HIV activity in H9 lymphocytes.; type: functional, organism-based
[5] = Therapeutic index in H9 lymphocytes.; type: cell-based; settings: human, read-out: Therapeutic index
CEM-SS [6] = assay: The compound was tested for anti HIV activity in CEM-SS cell lines; Inactive; type: functional, cell-based, Homo sapiens; outline: as §1
[7] = Therapeutic index value of the cpmpound against CEM-SS cells; Inactive; type: cell-based; settings: human; outline: as §1
H9 = assay: The compound was tested for anti HIV activity in H9 lymphocytes; No suppression; type: functional, cell-based, Homo sapiens
[8] = Therapeutic index value against H9 lymphocytes; No suppression; type: cell-based; settings: human

SMILES	EC50 (CEM-SS [1]) [µM]	IC50 (CEM-SS [1]) [µM]	selectivity ratio [2]	EC50 [3] [nM]	IC50 ([4]; Human immunodeficiency virus 1) [µM]	selectivity ratio [5]	EC50 (CEM-SS [6])	Therapeutic index [7]	EC50 (H9)	Therapeutic index [8]	IC50 [4] [µM]
CC1(C)Oc2ccc3ccc(=O)oc3c2[C@@H](OC(=O)C23CCC(C)(C(=O)O2)C3(C)C)[C@H]1OC(=O)C12CCC(C)(C(=O)O1)C2(C)C (stereo partly drawn)	0.26	26	100	0.256	35	137000	–	–	–	–	–
Cc1cc2ccc3c(c2oc1=O)[C@@H](OC(=O)C12CCC(C)(C(=O)O1)C2(C)C)[C@@H](OC(=O)C12CCC(C)(C(=O)O1)C2(C)C)C(C)(C)O3 (stereo partly drawn)	0.213	> 12.5	> 58.7	0.0525	> 113	> 2.15e+06	–	–	–	–	–
Cc1cc2ccc(=O)oc2c2c1OC(C)(C)[C@H](OC(=O)C13CCC(C)(C(=O)O1)C3(C)C)[C@@H]2OC(=O)C12CCC(C)(C(=O)O1)C2(C)C (stereo partly drawn)	0.376	> 200	> 532	151	33	218	–	–	–	–	–
Cc1cc2c(c3oc(=O)ccc13)[C@@H](OC(=O)C13CCC(C)(C(=O)O1)C3(C)C)[C@@H](OC(=O)C13CCC(C)(C(=O)O1)C3(C)C)C(C)(C)O2 (stereo partly drawn)	0.0635	> 200	> 3150	0.000239	> 95	> 3.97e+08	–	–	–	–	–
COc1cc2c(c3oc(=O)ccc13)[C@@H](OC(=O)C13CCC(C)(C(=O)O1)C3(C)C)[C@@H](OC(=O)C13CCC(C)(C(=O)O1)C3(C)C)C(C)(C)O2 (stereo partly drawn)	0.128	> 200	> 1560	0.192	> 153	> 797000	–	–	–	–	–
COc1cc(=O)oc2c3c(ccc12)OC(C)(C)[C@H](OC(=O)C12CCC(C)(C(=O)O1)C2(C)C)[C@@H]3OC(=O)C12CCC(C)(C(=O)O1)C2(C)C (stereo partly drawn)	0.125	> 200	> 1600	2.99	> 153	> 51200	–	–	–	–	–
COc1cc2ccc(=O)oc2c2c1OC(C)(C)[C@H](OC(=O)C13CCC(C)(C(=O)O1)C3(C)C)[C@@H]2OC(=O)C12CCC(C)(C(=O)O1)C2(C)C (stereo partly drawn)	–	> 200	–	15800	> 153	> 9.68	Not Active	Not Active	–	–	–
CC(=O)O[C@@H]1[C@H](OC(=O)C23CCC(C)(C(=O)O2)C3(C)C)c2c(ccc3c(C)cc(=O)oc23)OC1(C)C (stereo partly drawn)	–	–	–	55.2	123	2230	–	–	–	–	–
CCCc1cc(=O)oc2c3c(ccc12)OC(C)(C)[C@H](OC(=O)C12CCC(C)(C(=O)O1)C2(C)C)[C@@H]3OC(=O)C12CCC(C)(C(=O)O1)C2(C)C (stereo partly drawn)	0.763	> 200	> 262	17.5	> 151	> 8630	–	–	–	–	–
Cc1cc(=O)oc2c3c(ccc12)OC(C)(C)[C@H](OC(=O)Nc1cccc2ccccc12)[C@@H]3OC(=O)Nc1cccc2ccccc12	–	–	–	–	98	–	–	–	Not Active	Not Active	–
CC(C)c1cc(=O)oc2c3c(ccc12)OC(C)(C)[C@H](OC(=O)C12CCC(C)(C(=O)O1)C2(C)C)[C@@H]3OC(=O)C12CCC(C)(C(=O)O1)C2(C)C (stereo partly drawn)	0.584	> 128	> 219	31.5	> 151	> 4790	–	–	–	–	–
Cc1cc(=O)oc2c3c(ccc12)OC(C)(C)[C@H](OC(=O)c1cccc(Br)c1)[C@@H]3OC(=O)c1cccc(Br)c1	–	–	–	–	> 91.6	–	–	–	Not Active	Not Active	–
CC1(C)Oc2ccc3c(-c4ccccc4)cc(=O)oc3c2[C@@H](OC(=O)C23CCC(C)(C(=O)O2)C3(C)C)[C@H]1OC(=O)C12CCC(C)(C(=O)O1)C2(C)C (stereo partly drawn)	–	–	–	120	> 143	> 1190	–	–	–	–	–
Cc1cc(=O)oc2c3c(ccc12)OC(C)(C)[C@H](OC(=O)C12CCC(C)(C(=O)O1)C2(C)C)[C@@H]3OC(=O)C12CC3CC(CC(C3)C1)C2 (stereo partly drawn)	–	–	–	600	21.3	35.5	–	–	–	–	–
COc1cc2ccc3c(c2oc1=O)[C@@H](OC(=O)C12CCC(C)(C(=O)O1)C2(C)C)[C@@H](OC(=O)C12CCC(C)(C(=O)O1)C2(C)C)C(C)(C)O3 (stereo partly drawn)	0.494	16.8	34	2.38	> 153	> 64300	–	–	–	–	–
CC1(C)Oc2ccc3c(C(F)(F)F)cc(=O)oc3c2[C@@H](OC(=O)C23CCC(C)(C(=O)O2)C3(C)C)[C@H]1OC(=O)C12CCC(C)(C(=O)O1)C2(C)C (stereo partly drawn)	–	–	–	1810	> 145	> 80.1	–	–	–	–	–
CC(=O)O[C@@H]1[C@H](OC(=O)C23CC4CC(CC(C4)C2)C3)c2c(ccc3c(C)cc(=O)oc23)OC1(C)C	–	–	–	1140	19	16.7	–	–	–	–	–
Cc1cc(=O)oc2c3c(ccc12)OC(C)(C)[C@H](OC(=O)CC(C)C)[C@@H]3OC(=O)CC(C)C	–	–	–	–	42	–	–	–	Not Active	Not Active	–
CC(=O)O[C@@H]1c2c(ccc3c(C)cc(=O)oc23)OC(C)(C)[C@@H]1OC(C)=O	–	–	–	83100	171	2.06	–	–	–	–	–
Cc1cc(=O)oc2c3c(ccc12)OC(C)(C)[C@H](O)[C@@H]3OC(=O)C12CCC(C)(C(=O)O1)C2(C)C (stereo partly drawn)	–	–	–	–	> 219	–	–	–	–	–	–
Cc1cc(=O)oc2c3c(ccc12)OC(C)(C)[C@H](O)[C@@H]3OC(=O)C12CC3CC(CC(C3)C1)C2	–	–	–	–	43.2	–	–	–	Not Active	Not Active	–
Cc1cc(=O)oc2c3c(ccc12)OC(C)(C)[C@H](OC(=O)C12CCC(C)(C(=O)O1)C2(C)C)[C@@H]3OC(=O)C12CCC(C)(C(=O)O1)C2(C)C (stereo in doubt; 8)	0.0635	> 200	> 3150	–	> 126	–	–	–	–	–	–
Cc1cc(=O)oc2c3c(ccc12)OC(C)(C)[C@H](OC(=O)C12CCC(C)(C(=O)O1)C2(C)C)[C@@H]3OC(=O)C12CCC(C)(C(=O)O1)C2(C)C (stereo in doubt; 19)	–	–	–	–	–	–	–	–	–	–	> 157
Cc1cc(=O)oc2c3c(ccc12)OC(C)(C)[C@H](OS(=O)(=O)CC12CCC(CC1=O)C2(C)C)[C@@H]3O (stereo in doubt; 22)	–	–	–	–	–	–	–	–	–	–	42
Cc1cc(=O)oc2c3c(ccc12)OC(C)(C)[C@H](OS(=O)(=O)CC12CCC(CC1=O)C2(C)C)[C@@H]3O (stereo in doubt; 23)	–	–	–	–	45	–	–	–	Not Active	Not Active	–
Cc1cn([C@H]2C[C@H](N=[N+]=[N-])[C@@H](CO)O2)c(=O)[nH]c1=O [ZIDOVUDINE]	0.0038	> 1	–	4500	–	–	–	–	–	–	–
